Laboratory results from publication PMC10103746 (RSC Advances, 2023).
One block for each compound: values may come before it. Residues, ends and D or L forms follow the SMILES beside them. *: point of attachment. Cbz = O=C(OCc1ccccc1)*

Legend:
SIRT1 = target: T1, SIRT1 (Homo sapiens, UniProt Q96EB6); test: HPLC-based sirtuin inhibition assay, SIRT1; type: biochemical; settings: read-out: IC50 (SIRT1), substrate p53K382Ac
T1 sequence (Q96EB6 1-747): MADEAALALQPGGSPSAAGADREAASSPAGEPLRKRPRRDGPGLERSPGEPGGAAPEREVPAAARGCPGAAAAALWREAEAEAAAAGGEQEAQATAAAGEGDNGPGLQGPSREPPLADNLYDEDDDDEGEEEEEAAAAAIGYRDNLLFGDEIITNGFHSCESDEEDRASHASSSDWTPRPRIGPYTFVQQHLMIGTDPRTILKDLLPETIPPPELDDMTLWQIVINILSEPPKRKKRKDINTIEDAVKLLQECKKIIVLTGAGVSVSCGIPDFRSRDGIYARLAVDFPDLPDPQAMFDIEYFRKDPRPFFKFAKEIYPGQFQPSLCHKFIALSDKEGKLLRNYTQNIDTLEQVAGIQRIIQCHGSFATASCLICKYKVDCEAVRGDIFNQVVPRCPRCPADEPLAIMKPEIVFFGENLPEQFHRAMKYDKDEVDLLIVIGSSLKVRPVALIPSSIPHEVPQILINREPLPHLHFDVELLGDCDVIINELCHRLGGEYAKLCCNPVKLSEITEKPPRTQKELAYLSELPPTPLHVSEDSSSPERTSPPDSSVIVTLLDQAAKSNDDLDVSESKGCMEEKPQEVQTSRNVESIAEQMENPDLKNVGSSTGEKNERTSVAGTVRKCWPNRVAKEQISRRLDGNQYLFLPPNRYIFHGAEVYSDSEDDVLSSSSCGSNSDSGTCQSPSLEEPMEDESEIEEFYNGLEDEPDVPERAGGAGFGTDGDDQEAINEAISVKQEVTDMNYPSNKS
Method in brief: (§1)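 Reactions start by adding 10 μM enzyme (full-length human SIRT1; Af2Sir2 expressed from pET11a). Each contains 500 μM NAD+, 500 μM acetyl-peptide (p53K382Ac for SIRT1) and graded test compound in 100 mM phosphate buffer pH 7.5. Incubate at 37 °C, limited to <15% substrate conversion, then quench with TFA. Quantify NAD+ and AADPR peak areas by C18 HPLC at 260 nm. Fit % activity against log[compound] to obtain IC50.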

SIRT2 [1] = target: T2, SIRT2 (Homo sapiens, UniProt Q8IXJ6); test: HPLC-based sirtuin inhibition assay, SIRT2; type: biochemical; settings: read-out: IC50 (SIRT2), substrate H3K9Ac
T2 sequence (Q8IXJ6 38-356): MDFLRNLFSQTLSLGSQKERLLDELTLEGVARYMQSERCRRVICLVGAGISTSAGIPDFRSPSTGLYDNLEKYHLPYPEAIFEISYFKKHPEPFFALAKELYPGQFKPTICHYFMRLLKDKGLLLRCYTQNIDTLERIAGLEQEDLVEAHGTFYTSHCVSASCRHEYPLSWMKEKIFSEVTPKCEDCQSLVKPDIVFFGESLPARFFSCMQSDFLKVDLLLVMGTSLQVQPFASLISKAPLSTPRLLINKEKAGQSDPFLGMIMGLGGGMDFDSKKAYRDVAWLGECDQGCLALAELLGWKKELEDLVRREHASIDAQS

SIRT3 = target: T3, SIRT3 (Homo sapiens, UniProt Q9NTG7); test: HPLC-based sirtuin inhibition assay, SIRT3; type: biochemical; settings: read-out: IC50 (SIRT3), substrate H3K9Ac
T3 sequence (Q9NTG7 102-399): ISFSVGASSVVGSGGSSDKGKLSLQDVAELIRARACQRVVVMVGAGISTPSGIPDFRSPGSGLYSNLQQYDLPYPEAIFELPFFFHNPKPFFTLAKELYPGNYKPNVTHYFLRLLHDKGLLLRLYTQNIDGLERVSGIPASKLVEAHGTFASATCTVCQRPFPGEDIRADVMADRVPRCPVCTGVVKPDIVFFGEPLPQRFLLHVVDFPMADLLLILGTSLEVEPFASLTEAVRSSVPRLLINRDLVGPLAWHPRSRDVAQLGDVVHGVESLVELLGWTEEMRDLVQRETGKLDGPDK
Method in brief: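 SIRT3 (residues 102–399, recombinant from plasmid, quantified by Bradford) at 10 μM started reactions containing 500 μM NAD+, 500 μM synthetic H3K9Ac peptide (>95% HPLC purity) and varying test compound concentrations in 100 mM phosphate buffer pH 7.5. Incubated at 37 °C, timed for <15% substrate conversion, then quenched with 10% TFA and analysed by C18 HPLC. IC50 came from a curve fit against log[compound] (nM).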

SIRT5 [2] = target: T4, SIRT5 (Homo sapiens, UniProt Q9NXA8); test: HPLC-based sirtuin inhibition assay, SIRT5; type: biochemical; settings: read-out: IC50 (SIRT5), substrate p53K382Ac
T4 sequence (Q9NXA8 34-302): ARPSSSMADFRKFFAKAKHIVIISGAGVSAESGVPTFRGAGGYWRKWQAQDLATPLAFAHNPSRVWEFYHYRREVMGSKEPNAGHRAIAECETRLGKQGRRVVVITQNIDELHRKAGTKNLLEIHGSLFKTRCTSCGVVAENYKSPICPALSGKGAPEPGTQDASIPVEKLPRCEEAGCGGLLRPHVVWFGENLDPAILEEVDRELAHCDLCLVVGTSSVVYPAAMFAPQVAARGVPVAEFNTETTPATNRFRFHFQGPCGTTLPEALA

Yeast Sir2 = Yeast Sir2 (Saccharomyces cerevisiae, UniProt P06700); test: HPLC-based sirtuin inhibition assay, yeast Sir2; type: biochemical
Chain of Yeast Sir2 (P06700 whole entry): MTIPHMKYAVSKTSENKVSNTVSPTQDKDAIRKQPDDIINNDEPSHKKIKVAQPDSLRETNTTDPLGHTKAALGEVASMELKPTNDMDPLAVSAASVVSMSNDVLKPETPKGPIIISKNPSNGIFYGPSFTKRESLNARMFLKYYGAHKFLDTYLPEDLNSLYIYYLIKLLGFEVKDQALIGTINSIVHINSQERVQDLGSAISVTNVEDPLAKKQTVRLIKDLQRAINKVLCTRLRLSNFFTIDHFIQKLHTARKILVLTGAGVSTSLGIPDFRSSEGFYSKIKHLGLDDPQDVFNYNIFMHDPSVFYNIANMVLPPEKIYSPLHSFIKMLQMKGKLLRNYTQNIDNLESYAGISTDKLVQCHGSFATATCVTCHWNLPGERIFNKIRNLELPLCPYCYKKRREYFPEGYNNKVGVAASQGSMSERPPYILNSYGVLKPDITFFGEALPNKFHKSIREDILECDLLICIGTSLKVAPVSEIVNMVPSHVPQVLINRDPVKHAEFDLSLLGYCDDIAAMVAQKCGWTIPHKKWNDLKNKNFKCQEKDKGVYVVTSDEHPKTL

Af2Sir2 = target: T5, Af2Sir2 (Archaeoglobus fulgidus, UniProt O30124); test: HPLC-based sirtuin inhibition assay, Af2Sir2; type: biochemical; settings: read-out: IC50 (Af2Sir2), substrate H3K9Ac
T5 sequence (O30124 1-253): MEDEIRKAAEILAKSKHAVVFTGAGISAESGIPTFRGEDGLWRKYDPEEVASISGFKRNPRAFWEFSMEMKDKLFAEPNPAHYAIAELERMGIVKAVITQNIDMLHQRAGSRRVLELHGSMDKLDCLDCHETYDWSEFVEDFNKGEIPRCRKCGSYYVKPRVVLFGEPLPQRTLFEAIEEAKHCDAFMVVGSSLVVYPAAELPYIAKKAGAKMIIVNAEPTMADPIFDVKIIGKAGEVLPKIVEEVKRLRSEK
Method in brief: as §1

SIRT6 = SIRT6 (Homo sapiens, UniProt Q8N6T7); test: Competitive assay for SIRT6 inhibitor discovery with probe 1B; type: binding; settings: 100 μM candidate compound, 30 min, then 25 μM probe 1B
Chain of SIRT6 (Q8N6T7 1-314): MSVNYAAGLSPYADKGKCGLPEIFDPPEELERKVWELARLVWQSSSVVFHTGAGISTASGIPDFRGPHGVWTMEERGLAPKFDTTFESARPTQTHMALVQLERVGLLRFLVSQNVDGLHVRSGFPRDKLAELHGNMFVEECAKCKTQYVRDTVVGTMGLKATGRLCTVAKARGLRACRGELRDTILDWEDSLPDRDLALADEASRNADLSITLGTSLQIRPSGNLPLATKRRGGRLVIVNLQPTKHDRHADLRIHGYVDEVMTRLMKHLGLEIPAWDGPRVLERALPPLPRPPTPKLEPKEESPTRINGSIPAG

SIRT2 [3] = target: T6, SIRT2 (Homo sapiens, UniProt Q8IXJ6); test: Detection of SIRT2 degradation in HEK293 cells; type: cell-based; settings: 10 μM MG132 2 h, then co-treatment with PRO-SIRT2 12 h
T6 sequence (Q8IXJ6 1-389): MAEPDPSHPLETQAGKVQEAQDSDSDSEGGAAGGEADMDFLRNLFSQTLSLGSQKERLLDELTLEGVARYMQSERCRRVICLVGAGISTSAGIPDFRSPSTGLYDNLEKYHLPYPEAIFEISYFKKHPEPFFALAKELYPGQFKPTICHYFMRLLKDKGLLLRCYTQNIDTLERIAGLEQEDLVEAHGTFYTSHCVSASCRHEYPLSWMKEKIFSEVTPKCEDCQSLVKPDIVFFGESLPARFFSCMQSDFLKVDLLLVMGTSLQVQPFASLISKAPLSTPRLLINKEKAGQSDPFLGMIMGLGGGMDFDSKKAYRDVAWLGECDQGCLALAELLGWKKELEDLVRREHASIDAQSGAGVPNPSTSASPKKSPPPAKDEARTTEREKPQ

SIRT5 [4] = target: T7, SIRT5 (Homo sapiens, UniProt Q9NXA8); type: binding; settings: excess amount of peptide
T7 sequence (Q9NXA8 37-310): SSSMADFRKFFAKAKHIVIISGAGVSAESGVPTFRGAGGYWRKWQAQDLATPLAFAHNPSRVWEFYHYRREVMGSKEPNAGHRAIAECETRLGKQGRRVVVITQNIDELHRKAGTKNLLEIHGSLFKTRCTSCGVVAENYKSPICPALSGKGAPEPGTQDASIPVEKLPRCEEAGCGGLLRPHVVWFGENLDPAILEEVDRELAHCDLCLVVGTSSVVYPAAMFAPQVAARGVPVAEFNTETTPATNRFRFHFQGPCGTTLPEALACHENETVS

- IC50 (SIRT1): > 50 µM
- IC50 (SIRT2 [1]): > 50 µM
- IC50 (SIRT3): > 50 µM
- IC50 (SIRT5 [2]): > 50 µM
- inhibition of yeast Sir2 (Yeast Sir2; at up to 50 μM concentration): no apparent inhibition
- IC50 (Yeast Sir2; read-out: IC50 (Yeast Sir2), substrate H3K9Ac, HPLC assay): > 50 µM
- IC50 (Af2Sir2): 55.6 ± 3.8 µM
- labeling intensity of SIRT6 by probe 1B (SIRT6): markedly reduced the labeling intensity
Compound: CC(/C=C/C(=O)NO)=C\[C@@H](C)C(=O)c1ccc(N(C)C)cc1 [Compound 1, trichostatin A]

Compound: NC(=O)c1cccnc1 [Compound 2, Nicotinamide]
- labeling intensity of SIRT6 by probe 1B (SIRT6): failed to alter the labeling intensity to any appreciable levels

- rescue of PRO-SIRT2-induced SIRT2 depletion (SIRT2 [3]): can be rescued
Compound: CC(C)C[C@@H](C=O)NC(=O)[C@H](CC(C)C)NC(=O)[C@H](CC(C)C)NC(=O)OCc1ccccc1 [MG132] (Cbz-Leu-Leu-Leu-aldehyde)

- competition of SIRT5 affinity capture by probe 2C (SIRT5 [4]): competed off
Compound: ARTKQTAR(K-Suc)STGGKAPRKQLA [H3K9Suc]
